# Key:
# L1210 = test: Tested for the inhibition of L1210 cell proliferation.; format: functional, cell-based; conditions: Mus musculus
# Method in brief: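 L1210 cells were grown in RPMI 1640 with 10% FCS, 2 mM L-glutamine and 10 mM HEPES (pH 7.4). Exponential-phase cells (10^5 cells/mL) were exposed for 24 h to 5 drug concentrations in triplicate, then pulsed 3 h with 0.5 µCi/mL [3H]thymidine. Cells were harvested onto filters and counted. IC50 is 50% inhibition of incorporation versus untreated cells, given as the mean of 2–5 independent experiments.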
# P388 [1] = test: Compound was tested for T/C range at optimal dose of 3.0 mg/kg for antitumor activity against P388 leukemia cells in mice.; format: functional, Mus musculus
# Tubulin = test: The compound tested for the inhibition of tubulin polymerization.; format: functional
# Method in brief: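 Tubulin was partially purified from dog brain by polymerization/depolymerization cycles and used at 0.5 mg/mL. Compounds were added in DMSO (10 µL per 500 µL reaction) at 10^-6 to 10^-9 M, with DMSO-only controls. Polymerization was followed by turbidity at 350 nm. Rates from two separate experiments were plotted against concentration, and IC50 was read graphically.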
# P388 [2] = test: Long-term survivors (LTS) for 60 days at optimal dose of 3.0 mg/kg for antitumor activity against P388 leukemia cells in 6 mice.; format: functional, Mus musculus
# P388 [3] = test: Long-term survivors (LTS) for 60 days at optimal dose of 1.00 mg/kg for antitumor activity against P388 leukemia cells in 5 mice.; format: functional, Mus musculus
# P388 [4] = test: Compound was tested for T/C range at optimal dose of 1.00 mg/kg for antitumor activity against P388 leukemia cells in mice.; format: functional, Mus musculus
# P388 [5] = test: Compound was tested for T/C range at optimal dose of 40.0 mg/kg for antitumor activity against P388 leukemia cells in mice.; format: functional, Mus musculus
# P388 [6] = test: Long-term survivors (LTS) for 60 days at optimal dose of 40.0 mg/kg for antitumor activity against P388 leukemia cells in 6 mice.; format: functional, Mus musculus
# P388 [7] = test: Compound was tested for T/C range at optimal dose of 0.25 mg/kg for antitumor activity against P388 leukemia cells in mice.; format: functional, Mus musculus
# P388 [8] = test: Long-term survivors (LTS) for 60 days at optimal dose of 0.25 mg/kg for antitumor activity against P388 leukemia cells in 6 mice.; format: functional, Mus musculus
# P388 [9] = test: Long-term survivors (LTS) for 60 days at optimal dose of 1.00 mg/kg for antitumor activity against P388 leukemia cells in 6 mice.; format: functional, Mus musculus
# P388 [10] = test: Long-term survivors (LTS) for 60 days at optimal dose of 5.00 mg/kg for antitumor activity against P388 leukemia cells in 12 mice.; format: functional, Mus musculus
# P388 [11] = test: Compound was tested for T/C range at optimal dose of 5.00 mg/kg for antitumor activity against P388 leukemia cells in mice; value ranges from 149-224; format: functional, Mus musculus
# P388 [12] = test: Long-term survivors (LTS) for 60 days at optimal dose of 1.00 mg/kg for antitumor activity against P388 leukemia cells in 12 mice.; format: functional, Mus musculus
# P388 [13] = test: Compound was tested for T/C range at optimal dose of 1.00 mg/kg for antitumor activity against P388 leukemia cells in mice; value ranges from 234-302; format: functional, Mus musculus
# P388 [14] = test: Compound was tested for T/C range at optimal dose of 0.15 mg/kg for antitumor activity against P388 leukemia cells in mice; value ranges from 168-600; format: functional, Mus musculus
# P388 [15] = test: Long-term survivors (LTS) for 60 days at optimal dose of 0.15 mg/kg for antitumor activity against P388 leukemia cells in 25 mice.; format: functional, Mus musculus
# P388 [16] = test: Long-term survivors (LTS) for 60 days at optimal dose of 0.5 mg/kg for antitumor activity against P388 leukemia cells in 96 mice.; format: functional, Mus musculus
# P388 [17] = test: Compound was tested for T/C range at optimal dose of 0.5 mg/kg for antitumor activity against P388 leukemia cells in mice; value ranges from 151-480; format: functional, Mus musculus
smiles,measurement,setting,value
CCOP(=O)(OCC)[C@H](NC(=O)[C@@]1(O)[C@H](O)[C@]2(CC)C=CCN3CC[C@@]4(c5cc([C@@]6(C(=O)OC)C[C@@H]7CN(CCc8c6[nH]c6ccccc86)C[C@](O)(CC)C7)c(OC)cc5N(C)[C@@H]14)[C@@H]32)C(C)C,IC50,L1210,10.9 nM
same,T/C,P388 [1],135%
same,IC50,Tubulin,800 nM
same,LTS,P388 [2],0
C=CC[C@H](NC(=O)[C@@]1(O)[C@H](O)[C@]2(CC)C=CCN3CC[C@@]4(c5cc([C@@]6(C(=O)OC)C[C@@H]7CN(CCc8c6[nH]c6ccccc86)C[C@](O)(CC)C7)c(OC)cc5N(C)[C@@H]14)[C@@H]32)P(=O)(OCC)OCC,IC50,L1210,1.29 nM
same,LTS,P388 [3],0
same,T/C,P388 [4],294%
CCOP(=O)(OCC)[C@@H](Cc1c[nH]c2ccccc12)NC(=O)[C@@]1(O)[C@H](O)[C@]2(CC)C=CCN3CC[C@@]4(c5cc([C@@]6(C(=O)OC)C[C@@H]7CN(CCc8c6[nH]c6ccccc86)C[C@](O)(CC)C7)c(OC)cc5N(C)[C@@H]14)[C@@H]32,IC50,L1210,36.7 nM
same,T/C,P388 [5],197%
same,IC50,Tubulin,100 nM
same,LTS,P388 [6],0
CCOP(=O)(OCC)[C@H](C)NC(=O)[C@@]1(O)[C@H](O)[C@]2(CC)C=CCN3CC[C@@]4(c5cc([C@@]6(C(=O)OC)C[C@@H]7CN(CCc8c6[nH]c6ccccc86)C[C@](O)(CC)C7)c(OC)cc5N(C)[C@@H]14)[C@@H]32,IC50,L1210,0.4 nM
same,T/C,P388 [7],342%
same,IC50,Tubulin,200 nM
same,LTS,P388 [8],2
CCOP(=O)(OCC)[C@@H](C)NC(=O)[C@@]1(O)[C@H](O)[C@]2(CC)C=CCN3CC[C@@]4(c5cc([C@@]6(C(=O)OC)C[C@@H]7CN(CCc8c6[nH]c6ccccc86)C[C@](O)(CC)C7)c(OC)cc5N(C)[C@@H]14)[C@@H]32,IC50,L1210,37 nM
same,LTS,P388 [9],0
same,IC50,Tubulin,80 nM
same,T/C,P388 [4],145%
CCOP(=O)(OCC)C(Cc1ccccc1)NC(=O)[C@@]1(O)[C@H](O)[C@]2(CC)C=CCN3CC[C@@]4(c5cc([C@@]6(C(=O)OC)C[C@@H]7CN(CCc8c6[nH]c6ccccc86)C[C@](O)(CC)C7)c(OC)cc5N(C)[C@@H]14)[C@@H]32 (mixture of isomers),IC50,L1210,46 nM
same,LTS,P388 [10],0
same,IC50,Tubulin,70 nM
same,T/C,P388 [11],149%
C=CCC(NC(=O)[C@@]1(O)[C@H](O)[C@]2(CC)C=CCN3CC[C@@]4(c5cc([C@@]6(C(=O)OC)C[C@@H]7CN(CCc8c6[nH]c6ccccc86)C[C@](O)(CC)C7)c(OC)cc5N(C)[C@@H]14)[C@@H]32)P(=O)(OCC)OCC (some centres undefined),IC50,L1210,3.7 nM
same,IC50,Tubulin,300 nM
same,LTS,P388 [12],2
same,T/C,P388 [13],234%
CCOP(=O)(OCC)[C@@H](NC(=O)[C@@]1(O)[C@H](O)[C@]2(CC)C=CCN3CC[C@@]4(c5cc([C@@]6(C(=O)OC)C[C@@H]7CN(CCc8c6[nH]c6ccccc86)C[C@](O)(CC)C7)c(OC)cc5N(C)[C@@H]14)[C@@H]32)C(C)C,IC50,L1210,0.43 nM
same,IC50,Tubulin,400 nM
same,T/C,P388 [14],168%
same,LTS,P388 [15],8
CCOP(=O)(OCC)[C@H](Cc1c[nH]c2ccccc12)NC(=O)[C@@]1(O)[C@H](O)[C@]2(CC)C=CCN3CC[C@@]4(c5cc([C@@]6(C(=O)OC)C[C@@H]7CN(CCc8c6[nH]c6ccccc86)C[C@](O)(CC)C7)c(OC)cc5N(C)[C@@H]14)[C@@H]32,IC50,L1210,64.7 nM
same,T/C,P388 [5],188%
same,IC50,Tubulin,100 nM
same,LTS,P388 [6],0
CCOP(=O)(OCC)C(C)NC(=O)[C@@]1(O)[C@H](O)[C@]2(CC)C=CCN3CC[C@@]4(c5cc([C@@]6(C(=O)OC)C[C@@H]7CN(CCc8c6[nH]c6ccccc86)C[C@](O)(CC)C7)c(OC)cc5N(C)[C@@H]14)[C@@H]32 (mixture of isomers),IC50,L1210,2.5 nM
same,LTS,P388 [16],7
same,IC50,Tubulin,100 nM
same,T/C,P388 [17],151%

# Reference: ChEMBL document CHEMBL1125276 (J Med Chem, 1991)
